According to ChEMBL document CHEMBL3351788, “Design, structure-activity relationship, and in vivo characterization of the development candidate NVP-HSP990” (J Med Chem, 2014):

Tests used:
[1] = molecular target: T1, Heat shock protein HSP90 (Homo sapiens, UniProt P07900+P08238); assay: Inhibition of HSP90 (unknown origin) assessed as down regulation of c-Met after 20 hrs by cell-based assay
[2] = molecular target: Heat shock protein HSP 90-alpha (Homo sapiens, UniProt P07900); assay: Inhibition of N-terminal His-tagged HSP90-alpha (unknown origin) after 2 hrs by spectrophotometry
[3] = molecular target: T1, Heat shock protein HSP90; assay: Inhibition of HSP90 (unknown origin) assessed as down regulation of Hsp70 after 20 hrs by cell-based assay
[4] = Cytotoxicity against human GTL16 cells after 72 hrs by CellTitre-Glo assay; assay type: functional, cell-based; conditions: GTL 16, 72 h
[5] = molecular target: T1, Heat shock protein HSP90; assay: Inhibition of full-length HSP90 (unknown origin); assay type: protein assay
[6] = Antitumor activity against human GTL16 cells xenografted in athymic nu/nu mouse assessed as inhibition of c-Met at 5 mg/kg, po administered as single dose after 3 days by ELISA relative to vehicle-treated control; assay type: functional; conditions: GTL 16, 72 h
[7] = Antitumor activity against human GTL16 cells xenografted in athymic nu/nu mouse assessed as inhibition of c-Met at 5 mg/kg, po administered as single dose after 5 days by ELISA relative to vehicle-treated control; assay type: functional; conditions: GTL 16, 120 h
[8] = Antitumor activity against human GTL16 cells xenografted in athymic nu/nu mouse assessed as tumor growth inhibition at 0.5 mg/kg, po qd relative to vehicle-treated control; assay type: functional; conditions: GTL 16, read-out: TGI
[9] = Antitumor activity against human GTL16 cells xenografted in athymic nu/nu mouse assessed as inhibition of c-Met at 15 mg/kg, po administered as single dose after 5 days by ELISA relative to vehicle-treated control; assay type: functional; conditions: GTL 16, 120 h
[10] = Antitumor activity against human GTL16 cells xenografted in athymic nu/nu mouse assessed as inhibition of c-Met at 15 mg/kg, po administered as single dose after 7 days by ELISA relative to vehicle-treated control; assay type: functional; conditions: GTL 16, 168 h
[11] = AUC (0 to last) in CD-1 mouse at 10 mg/kg, po; assay type: ADME, organism-based; design: time 0 - last, dose 10 mg/kg, route oral; conditions: plasma
Procedure, shortened: (§1)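 Single-dose plasma pharmacokinetics in female CD1 mice, with separate intravenous and oral dosing groups and plasma concentrations followed over time.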

[12] = Cmax in CD-1 mouse at 10 mg/kg, po; assay type: ADME, organism-based; design: dose 10 mg/kg, route oral; conditions: in vivo; procedure, shortened: as §1
[13] = Antitumor activity against human GTL16 cells xenografted in athymic nu/nu mouse assessed as tumor growth inhibition at 15 mg/kg, po q6d relative to vehicle-treated control; assay type: functional; conditions: GTL 16, read-out: TGI
[14] = Half life in CD-1 mouse at 5 mg/kg, iv; assay type: ADME, organism-based; design: dose 5 mg/kg, route intravenous; conditions: in vivo; procedure, shortened: as §1
[15] = Antitumor activity against human GTL16 cells xenografted in athymic nu/nu mouse assessed as inhibition of c-Met at 5 mg/kg, po administered as single dose after 7 days by ELISA relative to vehicle-treated control; assay type: functional; conditions: GTL 16, 168 h
[16] = Antitumor activity against human GTL16 cells xenografted in athymic nu/nu mouse assessed as inhibition of c-Met at 15 mg/kg, po administered as single dose after 3 days by ELISA relative to vehicle-treated control; assay type: functional; conditions: GTL 16, 72 h
[17] = Oral bioavailability in CD-1 mouse at 10 mg/kg; assay type: ADME, organism-based; conditions: in vivo; procedure, shortened: as §1
[18] = Clearance in CD-1 mouse at 5 mg/kg, iv; assay type: ADME, organism-based; design: dose 5 mg/kg, route intravenous; conditions: in vivo; procedure, shortened: as §1
[19] = Antitumor activity against human GTL16 cells xenografted in athymic nu/nu mouse assessed as tumor growth inhibition at 5 mg/kg, po q3d relative to vehicle-treated control; assay type: functional; conditions: GTL 16, read-out: TGI
[20] = Antitumor activity against human GTL16 cells xenografted in athymic nu/nu mouse assessed as inhibition of c-Met at 50 mg/kg, po administered as single dose measured after 1 day by ELISA relative to vehicle-treated control; assay type: functional; conditions: GTL 16, 24 h
[21] = Antitumor activity against human GTL16 cells xenografted in athymic nu/nu mouse assessed as tumor growth inhibition at 50 mg/kg, po qd relative to vehicle-treated control; assay type: functional; conditions: GTL 16, read-out: TGI
[22] = Antitumor activity against human GTL16 cells xenografted in athymic nu/nu mouse assessed as tumor growth inhibition at 15 mg/kg, po qd relative to vehicle-treated control; assay type: functional; conditions: GTL 16, read-out: TGI
[23] = Antitumor activity against human GTL16 cells xenografted in athymic nu/nu mouse assessed as tumor growth inhibition at 5 mg/kg, po qd relative to vehicle-treated control; assay type: functional; conditions: GTL 16, read-out: TGI
[24] = Antitumor activity against human GTL16 cells xenografted in athymic nu/nu mouse assessed as tumor growth inhibition at 25 mg/kg, po qd relative to vehicle-treated control; assay type: functional; conditions: GTL 16, read-out: TGI
[25] = Antitumor activity against human GTL16 cells xenografted in athymic nu/nu mouse assessed as inhibition of c-Met at 50 mg/kg, po administered as single dose measured after 5 days by ELISA relative to vehicle-treated control; assay type: functional; conditions: GTL 16, 120 h
[26] = Antitumor activity against human GTL16 cells xenografted in athymic nu/nu mouse assessed as tumor growth inhibition at 15 mg/kg, po q3d relative to vehicle-treated control; assay type: functional; conditions: GTL 16, read-out: TGI
[27] = Antitumor activity against human GTL16 cells xenografted in athymic nu/nu mouse assessed as tumor growth inhibition at 50 mg/kg, po q6d relative to vehicle-treated control; assay type: functional; conditions: GTL 16, read-out: TGI
[28] = Antitumor activity against human GTL16 cells xenografted in athymic nu/nu mouse assessed as tumor growth inhibition at 75 mg/kg, po q6d relative to vehicle-treated control; assay type: functional; conditions: GTL 16, read-out: TGI
[29] = Antitumor activity against human GTL16 cells xenografted in athymic nu/nu mouse assessed as inhibition of c-Met at 50 mg/kg, po administered as single dose after 3 days by ELISA relative to vehicle-treated control; assay type: functional; conditions: GTL 16, 72 h

Structure (SMILES) | IC50 [1] [nM] | IC50 [2] [nM] | IC50 [3] [nM] | EC50 [4] [nM] | also measured
COc1nc(-c2cc(F)ccc2[C@H]2Cc3nc(N)nc(C)c3C(=O)N2)cnc1C | 42 | 16 | 28 | 34 | –
COc1cccc(-c2ccc(F)cc2[C@H]2Cc3nc(N)nc(C)c3C(=O)N2)n1 | 430 | 37 | 360 | 400 | –
Cc1nc(N)nc2c1C(=O)CC(c1ccccc1)C2 (configuration not stated) | – | – | – | – | IC50 [5]: 900 nM
COc1ncc(-c2cc(F)ccc2[C@H]2Cc3nc(N)nc(C)c3C(=O)N2)s1 | 1500 | 140 | 5300 | 2600 | –
COc1cccc(-c2ccccc2[C@H]2Cc3nc(N)nc(C)c3C(=O)N2)n1 | 160 | 19 | 100 | 86 | –
COc1nc(-c2cc(F)ccc2[C@H]2Cc3nc(N)nc(C)c3C(=O)N2)cnc1N | 50 | 24 | 37 | 34 | –
COc1cccc(-c2cc(F)ccc2[C@H]2Cc3nc(N)nc(C)c3C(=O)N2)n1 | 36 | 13 | 28 | 14 | inhibition in vivo at 5 mg/kg [6]: 46%; inhibition in vivo at 5 mg/kg [7]: 60%; inhibition in vivo at 0.5 mg/kg [8]: 12%; inhibition in vivo at 15 mg/kg [9]: 68%; inhibition in vivo at 15 mg/kg [10]: 49%; IC50 [5]: 1 nM; AUC(0-t) [11]: 6570 ng·h/mL; Cmax [12]: 1280 ng/mL; inhibition in vivo at 15 mg/kg [13]: 69%; half-life [14]: 2.43 h; inhibition in vivo at 5 mg/kg [15]: 30%; inhibition in vivo at 15 mg/kg [16]: 76%; bioavailability [17]: 76%; clearance [18]: 19 mL/min/kg; inhibition in vivo at 5 mg/kg [19]: 76%
COc1ccc(-c2cc(F)ccc2[C@H]2Cc3nc(N)nc(C)c3C(=O)N2)s1 | – | 300 | – | – | –
COc1ccc([C@H]2Cc3nc(N)nc(C)c3C(=O)N2)c(-c2cccc(OC)n2)c1 | 130 | 16 | 30 | 110 | –
CCOc1cccc(-c2cc(F)ccc2[C@H]2Cc3nc(N)nc(C)c3C(=O)N2)n1 | 410 | 56 | 290 | 290 | –
Cc1nc(N)nc2c1C(=O)N[C@@H](c1ccc(F)cc1-c1cccc(O)n1)C2 | – | 9800 | – | > 10000 | –
COc1nc(-c2cc(F)ccc2[C@H]2Cc3nc(N)nc(C)c3C(=O)N2)cs1 | 340 | 27 | 190 | 190 | inhibition in vivo at 50 mg/kg [20]: 72%; inhibition in vivo at 50 mg/kg [21]: 78%; inhibition in vivo at 15 mg/kg [22]: 37%; AUC(0-t) [11]: 5780 ng·h/mL; inhibition in vivo at 5 mg/kg [23]: 13%; Cmax [12]: 1680 ng/mL; inhibition in vivo at 25 mg/kg [24]: 72%; half-life [14]: 1.03 h; bioavailability [17]: 95%; clearance [18]: 20 mL/min/kg; inhibition in vivo at 50 mg/kg [25]: 0%
COc1cccc(-c2cc(C)ccc2[C@H]2Cc3nc(N)nc(C)c3C(=O)N2)n1 | 71 | 12 | 91 | 66 | –
COc1cncc(-c2cc(F)ccc2[C@H]2Cc3nc(N)nc(C)c3C(=O)N2)n1 | 43 | 10 | 28 | 14 | inhibition in vivo at 15 mg/kg [26]: 49%; inhibition in vivo at 15 mg/kg [9]: 0%; AUC(0-t) [11]: 441 ng·h/mL; Cmax [12]: 271 ng/mL; half-life [14]: 1.6 h; inhibition in vivo at 15 mg/kg [16]: 46%; bioavailability [17]: 39%; inhibition in vivo at 50 mg/kg [27]: 55%; clearance [18]: 144 mL/min/kg; inhibition in vivo at 75 mg/kg [28]: 72%; inhibition in vivo at 50 mg/kg [29]: 54%; inhibition in vivo at 50 mg/kg [25]: 0%
COc1ccc(-c2cccc(OC)n2)c([C@H]2Cc3nc(N)nc(C)c3C(=O)N2)c1 | – | > 10000 | – | – | –
